Bounds are passed on as bounds.

Seven compounds from ChEMBL document CHEMBL4229549, “Discovery and structural characterization of peficitinib (ASP015K) as a novel and potent JAK inhibitor” (Bioorg Med Chem, 2018) can be followed below.

Series [1] deals with Tyrosine-protein kinase JAK1 (Homo sapiens, UniProt P23458). Nature of the series: Inhibition of recombinant human N-terminal GST-tagged JAK1 catalytic domain (850 to 1154 residues) expressed in baculovirus expression system using Biotin-Lyn-Substrate2 after 1 hr by ELISA.
Series [2] in a line: Intrinsic clearance in Sprague-Dawley rat liver microsomes at 0.2 uM in presence of NADPH by LC-MS/MS analysis. The class given is ADME, microsome. To be noted: read-out: CLH. The method, boiled down:
(§1)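 Compound at 0.2 or 1.0 µM incubated with male SD rat liver microsomes (0.2 mg protein/mL) plus 1 mM NADPH and 0.1 mM EDTA in 100 mM phosphate buffer at 37°C. Percentage remaining was measured by LC/MS/MS. Run in duplicate.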

The target of series [3] is T1, Tyrosine-protein kinase JAK3 (Homo sapiens, UniProt P52333).
T1 sequence (P52333 whole entry): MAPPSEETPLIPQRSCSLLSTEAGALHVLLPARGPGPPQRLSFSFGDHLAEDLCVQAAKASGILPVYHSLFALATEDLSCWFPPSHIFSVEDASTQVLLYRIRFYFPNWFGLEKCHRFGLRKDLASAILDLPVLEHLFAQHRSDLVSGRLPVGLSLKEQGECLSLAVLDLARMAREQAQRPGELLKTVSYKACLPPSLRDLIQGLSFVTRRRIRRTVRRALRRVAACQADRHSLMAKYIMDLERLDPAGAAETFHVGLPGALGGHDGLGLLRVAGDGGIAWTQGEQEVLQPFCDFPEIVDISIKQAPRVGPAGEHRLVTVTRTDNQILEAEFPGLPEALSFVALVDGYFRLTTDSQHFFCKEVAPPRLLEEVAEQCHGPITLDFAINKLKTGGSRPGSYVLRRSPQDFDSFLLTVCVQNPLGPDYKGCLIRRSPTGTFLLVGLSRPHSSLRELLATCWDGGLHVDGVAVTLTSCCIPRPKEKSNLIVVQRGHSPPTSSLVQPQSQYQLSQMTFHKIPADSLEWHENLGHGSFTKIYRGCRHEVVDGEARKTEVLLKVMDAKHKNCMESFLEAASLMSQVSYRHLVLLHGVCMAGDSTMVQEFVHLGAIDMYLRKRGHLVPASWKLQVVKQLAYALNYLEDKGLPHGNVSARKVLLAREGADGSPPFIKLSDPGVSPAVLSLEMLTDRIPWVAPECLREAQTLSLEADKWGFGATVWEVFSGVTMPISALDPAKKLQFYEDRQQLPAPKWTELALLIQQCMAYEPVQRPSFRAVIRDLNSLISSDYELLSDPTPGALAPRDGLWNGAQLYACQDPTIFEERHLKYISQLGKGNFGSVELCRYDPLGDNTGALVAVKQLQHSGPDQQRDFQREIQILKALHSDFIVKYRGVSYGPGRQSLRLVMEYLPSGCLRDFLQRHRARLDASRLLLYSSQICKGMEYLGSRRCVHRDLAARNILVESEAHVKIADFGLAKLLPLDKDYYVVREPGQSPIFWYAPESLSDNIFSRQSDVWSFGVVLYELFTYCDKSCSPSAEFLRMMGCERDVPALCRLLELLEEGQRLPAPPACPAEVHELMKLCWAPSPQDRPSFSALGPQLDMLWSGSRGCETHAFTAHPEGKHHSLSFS
Nature of the series: Inhibition of recombinant human N-terminal His-tagged JAK3 catalytic domain (795 to 1124 residues) expressed in baculovirus expression system using Biotin-Lyn-Substrate2 after 1 hr by ELISA. In a few lines:
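Human JAK3 kinase domain with 250 nM biotinylated Lyn substrate peptide and 8 µM ATP (final). Reaction started with enzyme, run 1 h at room temperature on streptavidin plate. Phosphorylation read by anti-phosphotyrosine HRP ELISA. Run in duplicate.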

In series [4] the target is Tyrosine-protein kinase JAK2 (Homo sapiens, UniProt O60674). Kind of series: Inhibition of recombinant human N-terminal His-tagged JAK2 catalytic domain (826 to 1132 residues) expressed in baculovirus expression system using Biotin-Lyn-Substrate2 after 1 hr by ELISA.
The nature of series [5]: Inhibition of JAK1/JAK3 in rat splenocytes assessed as reduction in IL-2-induced T cell proliferation. The format is cell-based. The method, boiled down: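 Male Lewis rat splenocytes, 1.5×10^6 cells/mL in RPMI1640 with 10% FBS and 50 µM 2-mercaptoethanol, primed with concanavalin A 24 h at 37°C to induce IL-2 receptor. Then incubated with IL-2 plus compound at designated concentrations for 3 days. Proliferation read by alamarBlue after 6 h (ex 545/em 590 nm). Duplicate or triplicate wells, IC50 by linear or Sigmoid-Emax regression.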

The nature of series [6]: Intrinsic clearance in rat liver microsomes. The class given is ADME, microsome. To be noted: read-out: CLH. The method, boiled down: as §1
The nature of series [7]: Half life in Sprague-Dawley rat at 1 mg/kg, iv administered as single dose by LC-MS/MS analysis. The class given is ADME, organism-based. To be noted: in vivo. In a few lines: (§2)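 Male SD rats (Crl:CD(SD), 7 weeks old), food deprived before dosing; single intravenous dose of 1 mg/kg in 10 v/v% propylene glycol. Blood was sampled at multiple time points up to 24 h. Unchanged compound in plasma was measured by LC/MS/MS. Parameters were calculated from mean plasma concentrations (n=3) at each time point.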

The nature of series [8]: Inhibition of JAK1/JAK3 in Lewis rat splenocytes assessed as reduction in IL-2-induced T cell proliferation after 3 days by alamar blue assay. The class given is cell-based. As to conditions: 72 h.
The nature of series [9]: Cmax in Sprague-Dawley rat at 1 mg/kg, po administered as single dose by LC-MS/MS analysis. As to conditions: in vivo. The class given is ADME, organism-based. Further details: dose 1 mg/kg, route oral. In a few lines:
(§3)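 Male SD rats (Crl:CD(SD), 7 weeks old), food deprived before dosing; single oral dose of 1 mg/kg in 0.5 w/v% methylcellulose. Blood was sampled at multiple time points up to 24 h. Unchanged compound in plasma was measured by LC/MS/MS. Parameters were calculated from mean plasma concentrations (n=3) at each time point.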

The nature of series [10]: Oral bioavailability in Sprague-Dawley rat at 1 mg/kg administered as single dose by LC-MS/MS analysis. The class given is ADME, organism-based. As to conditions: in vivo. The method, boiled down:
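Fasted male SD rats, 7 weeks old, given 1 mg/kg as a single dose, orally in 0.5 w/v% methylcellulose and intravenously in 10 v/v% propylene glycol. Plasma was sampled up to 24 h and unchanged compound measured by LC/MS/MS. Bioavailability was derived from mean concentrations (n=3 per time point).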

Series [11] can be described thus: Half life in Sprague-Dawley rat at 1 mg/kg, po administered as single dose by LC-MS/MS analysis. To be noted: in vivo. The format is ADME, organism-based. In a few lines:
as §3

A short description of series [12]: Volume of distribution at steady state in Sprague-Dawley rat at 1 mg/kg, iv administered as single dose by LC-MS/MS analysis. The class given is ADME, organism-based. As to conditions: in vivo, read-out: Vdss. The method, boiled down:
as §2

Series [13] is described as follows: AUC (0 to infinity) in Sprague-Dawley rat at 1 mg/kg, iv administered as single dose by LC-MS/MS analysis. The class given is ADME, organism-based. Further details: dose 1 mg/kg, time infinity, route intravenous. To be noted: in vivo. The method, boiled down: as §2
Series [14] can be described thus: Tmax in Sprague-Dawley rat at 1 mg/kg, po administered as single dose by LC-MS/MS analysis. The format is ADME, organism-based. To be noted: in vivo. In a few lines:
as §3

Series [15] can be described thus: AUC (0 to infinity) in Sprague-Dawley rat at 1 mg/kg, po administered as single dose by LC-MS/MS analysis. The class given is ADME, organism-based. Further details: dose 1 mg/kg, route oral, time infinity. As to conditions: in vivo. The method, boiled down: as §3
Series [16] can be described thus: Total clearance in Sprague-Dawley rat at 1 mg/kg, iv administered as single dose by LC-MS/MS analysis. To be noted: in vivo. The class given is ADME, organism-based. The method, boiled down:
as §2

Chain of Tyrosine-protein kinase JAK1 (P23458 whole entry, the tested form may be a part): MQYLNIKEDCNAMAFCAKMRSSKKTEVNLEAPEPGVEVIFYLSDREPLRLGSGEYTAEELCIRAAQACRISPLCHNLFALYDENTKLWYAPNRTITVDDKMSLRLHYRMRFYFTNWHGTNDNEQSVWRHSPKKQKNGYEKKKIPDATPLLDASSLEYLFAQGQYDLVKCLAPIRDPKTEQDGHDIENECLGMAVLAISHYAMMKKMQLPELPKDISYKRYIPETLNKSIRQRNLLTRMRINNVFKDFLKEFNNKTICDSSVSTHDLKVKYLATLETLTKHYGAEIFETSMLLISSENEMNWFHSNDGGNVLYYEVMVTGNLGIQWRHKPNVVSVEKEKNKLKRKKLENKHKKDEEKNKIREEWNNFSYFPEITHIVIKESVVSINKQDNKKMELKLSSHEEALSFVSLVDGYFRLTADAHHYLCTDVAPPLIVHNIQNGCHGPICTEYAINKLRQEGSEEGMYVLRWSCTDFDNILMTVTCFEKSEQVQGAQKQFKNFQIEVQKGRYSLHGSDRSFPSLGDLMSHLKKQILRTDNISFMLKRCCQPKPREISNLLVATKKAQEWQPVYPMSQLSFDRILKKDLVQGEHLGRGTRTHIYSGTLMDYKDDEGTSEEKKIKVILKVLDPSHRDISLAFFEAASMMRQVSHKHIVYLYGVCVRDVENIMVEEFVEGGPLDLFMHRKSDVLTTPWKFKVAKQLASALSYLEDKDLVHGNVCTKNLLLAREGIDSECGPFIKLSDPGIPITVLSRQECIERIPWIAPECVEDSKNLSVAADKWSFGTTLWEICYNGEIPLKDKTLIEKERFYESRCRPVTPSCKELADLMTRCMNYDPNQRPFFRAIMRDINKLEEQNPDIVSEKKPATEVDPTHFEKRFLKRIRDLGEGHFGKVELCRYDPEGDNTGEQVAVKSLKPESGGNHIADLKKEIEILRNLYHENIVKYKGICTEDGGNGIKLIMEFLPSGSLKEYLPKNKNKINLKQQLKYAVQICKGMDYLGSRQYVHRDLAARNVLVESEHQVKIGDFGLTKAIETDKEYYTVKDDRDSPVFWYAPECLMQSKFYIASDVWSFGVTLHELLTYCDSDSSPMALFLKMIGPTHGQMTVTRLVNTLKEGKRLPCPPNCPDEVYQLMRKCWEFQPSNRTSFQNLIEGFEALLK
Chain of Tyrosine-protein kinase JAK2 (O60674 whole entry, the tested form may be a part): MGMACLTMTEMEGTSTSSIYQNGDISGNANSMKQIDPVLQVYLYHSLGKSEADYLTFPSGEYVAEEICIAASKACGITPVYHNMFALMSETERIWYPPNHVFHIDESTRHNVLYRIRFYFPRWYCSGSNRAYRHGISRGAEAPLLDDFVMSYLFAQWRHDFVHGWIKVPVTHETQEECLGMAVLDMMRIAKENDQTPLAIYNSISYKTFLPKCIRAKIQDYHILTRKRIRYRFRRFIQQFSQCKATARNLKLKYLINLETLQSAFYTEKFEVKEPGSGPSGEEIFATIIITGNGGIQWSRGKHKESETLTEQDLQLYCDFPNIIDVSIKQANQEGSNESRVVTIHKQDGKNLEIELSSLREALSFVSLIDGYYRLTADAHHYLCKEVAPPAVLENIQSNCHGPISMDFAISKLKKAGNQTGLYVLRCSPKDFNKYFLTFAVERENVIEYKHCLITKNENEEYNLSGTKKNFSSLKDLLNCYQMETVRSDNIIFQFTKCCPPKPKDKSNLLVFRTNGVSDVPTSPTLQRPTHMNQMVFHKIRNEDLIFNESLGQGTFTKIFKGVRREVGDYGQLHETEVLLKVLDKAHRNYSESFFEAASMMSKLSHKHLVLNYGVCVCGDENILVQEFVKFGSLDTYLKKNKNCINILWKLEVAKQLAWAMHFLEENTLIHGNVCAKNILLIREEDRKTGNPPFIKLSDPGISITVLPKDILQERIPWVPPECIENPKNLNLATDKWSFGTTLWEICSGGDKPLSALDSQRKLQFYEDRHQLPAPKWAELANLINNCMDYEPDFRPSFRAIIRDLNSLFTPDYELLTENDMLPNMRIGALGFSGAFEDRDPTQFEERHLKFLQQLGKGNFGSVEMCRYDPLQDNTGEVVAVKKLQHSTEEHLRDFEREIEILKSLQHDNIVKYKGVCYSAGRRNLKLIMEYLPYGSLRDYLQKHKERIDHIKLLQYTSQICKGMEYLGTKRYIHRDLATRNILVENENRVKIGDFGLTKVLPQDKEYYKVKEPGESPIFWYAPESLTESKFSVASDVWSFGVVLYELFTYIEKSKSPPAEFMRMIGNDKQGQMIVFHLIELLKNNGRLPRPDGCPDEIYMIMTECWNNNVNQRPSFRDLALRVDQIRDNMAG

With `NC(=O)c1cnc2[nH]ccc2c1N[C@@H]1C[C@H]2CC[C@@H]1C2` (racemic), the IC50 in series [1] is 24 nM; in [3] it was 3.2 nM; in series [4], 15 nM. Besides, the CLint scaled at 0.2 µM in series [2] was determined as 859 mL/min/kg.

On to `NC(=O)c1cnc2[nH]ccc2c1NC1C2CC3CC(C2)CC1C3` (configuration not stated), for which the IC50 was determined as 12 nM in series [1], 2.1 nM in series [3] and 11 nM in series [4]. Also, in [2], the CLint scaled at 0.2 µM is above 1000 mL/min/kg.

`COC12CC3CC(C1)C(Nc1c(C(N)=O)cnc4[nH]ccc14)C(C3)C2` (configuration not stated): the IC50 in series [1] came to 7.8 nM; in series [3] it was 0.63 nM; in series [4], 5 nM. Also, in series [2], the CLint scaled at 0.2 µM is above 1000 mL/min/kg.

Turning to `NC(=O)c1cnc2[nH]ccc2c1NC12CC3CC(CC(C3)C1)C2`, the IC50 in series [1] stood at 110 nM; in [3] it was 10 nM; in series [4], 120 nM.

For `C[C@@H]1CCCC[C@@H]1Nc1c(C(N)=O)cnc2[nH]ccc12`, in [5], the IC50 came to 86 nM. The CLint scaled in series [6] was above 1000 mL/min/kg.

As to `NC(=O)c1cnc2[nH]ccc2c1NC1C2CC3CC1CC(F)(C3)C2` (configuration not stated), the IC50 in [1] is 19 nM; in series [3], 2.1 nM; in series [4], 11 nM. In series [2], the CLint scaled at 0.2 µM is above 1000 mL/min/kg.

`Br.NC(=O)c1cnc2[nH]ccc2c1NC1C2CC3CC1CC(O)(C3)C2` (configuration not stated): the half-life in series [7] was 4.72 h; in series [11] it was 2.12 h. Besides, the IC50 in series [8] was 10 nM. The CLint scaled at 0.2 µM in [2] is 124 mL/min/kg. In series [9], this compound yielded a Cmax of 126 ng/mL. This compound also registered a bioavailability in series [10] of 45.9%. The Vd in series [12] came to 1.83 L/kg. Besides, the AUC(0-inf) in series [13] was determined as 575 ng·h/mL; in series [15], 264 ng·h/mL. Further, in series [14], the Tmax is 0.25 h. The clearance in series [16] is 29 mL/min/kg.
